Assay [1] has as its target T1, Tyrosine-protein phosphatase non-receptor type 1 (Homo sapiens, UniProt P18031).
T1 sequence (P18031 whole entry): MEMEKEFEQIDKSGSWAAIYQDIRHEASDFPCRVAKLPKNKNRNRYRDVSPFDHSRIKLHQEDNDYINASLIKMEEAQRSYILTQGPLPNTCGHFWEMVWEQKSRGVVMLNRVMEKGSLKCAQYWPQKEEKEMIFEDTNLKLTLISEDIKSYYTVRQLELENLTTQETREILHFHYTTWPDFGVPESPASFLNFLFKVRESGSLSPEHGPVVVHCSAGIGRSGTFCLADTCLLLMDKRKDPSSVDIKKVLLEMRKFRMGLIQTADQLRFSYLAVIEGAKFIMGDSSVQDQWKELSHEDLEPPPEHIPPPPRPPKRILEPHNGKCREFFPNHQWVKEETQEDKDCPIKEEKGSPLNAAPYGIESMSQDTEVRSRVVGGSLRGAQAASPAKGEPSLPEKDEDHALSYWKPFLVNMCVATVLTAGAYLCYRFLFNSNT
The assay is described as follows: Inhibitory activity against recombinant human PTP1B. A digest of the protocol:
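Recombinant human PTP-1B (0.1 μg) incubated with 20 μM fluorescein diphosphate and compound in 30 mM Tris, 75 mM NaCl, 0.67 mM EDTA, 1 mM DTT, pH 8.0, for 1 h at room temperature. Product fluorescein monophosphate read by fluorescence (ex 485 nm, em 538 nm). IC50 reported.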

In assay [2] the target is T2, Tyrosine-protein phosphatase non-receptor type 1 (Homo sapiens) (UniProt P18031).
T2 sequence (whole entry): T1 sequence (P18031 whole entry)
Description: Inhibitory activity against recombinant human PTP1B at 10 uM.

In assay [3] the target is Receptor-type tyrosine-protein phosphatase F (Homo sapiens, UniProt P10586). The assay is described as follows: Inhibitory activity against LAR protein tyrosine phosphatase at 10 uM. A digest of the protocol: (§1)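 Phosphatase selectivity panel using fluorescein diphosphate substrate at 20 μM, the same level as in the PTP-1B assay. Compound tested at a single concentration of 10 μM; percent inhibition of enzyme activity reported.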

The target of assay [4] is T3, Receptor-type tyrosine-protein phosphatase C (Homo sapiens) (UniProt P08575).
T3 sequence (whole entry): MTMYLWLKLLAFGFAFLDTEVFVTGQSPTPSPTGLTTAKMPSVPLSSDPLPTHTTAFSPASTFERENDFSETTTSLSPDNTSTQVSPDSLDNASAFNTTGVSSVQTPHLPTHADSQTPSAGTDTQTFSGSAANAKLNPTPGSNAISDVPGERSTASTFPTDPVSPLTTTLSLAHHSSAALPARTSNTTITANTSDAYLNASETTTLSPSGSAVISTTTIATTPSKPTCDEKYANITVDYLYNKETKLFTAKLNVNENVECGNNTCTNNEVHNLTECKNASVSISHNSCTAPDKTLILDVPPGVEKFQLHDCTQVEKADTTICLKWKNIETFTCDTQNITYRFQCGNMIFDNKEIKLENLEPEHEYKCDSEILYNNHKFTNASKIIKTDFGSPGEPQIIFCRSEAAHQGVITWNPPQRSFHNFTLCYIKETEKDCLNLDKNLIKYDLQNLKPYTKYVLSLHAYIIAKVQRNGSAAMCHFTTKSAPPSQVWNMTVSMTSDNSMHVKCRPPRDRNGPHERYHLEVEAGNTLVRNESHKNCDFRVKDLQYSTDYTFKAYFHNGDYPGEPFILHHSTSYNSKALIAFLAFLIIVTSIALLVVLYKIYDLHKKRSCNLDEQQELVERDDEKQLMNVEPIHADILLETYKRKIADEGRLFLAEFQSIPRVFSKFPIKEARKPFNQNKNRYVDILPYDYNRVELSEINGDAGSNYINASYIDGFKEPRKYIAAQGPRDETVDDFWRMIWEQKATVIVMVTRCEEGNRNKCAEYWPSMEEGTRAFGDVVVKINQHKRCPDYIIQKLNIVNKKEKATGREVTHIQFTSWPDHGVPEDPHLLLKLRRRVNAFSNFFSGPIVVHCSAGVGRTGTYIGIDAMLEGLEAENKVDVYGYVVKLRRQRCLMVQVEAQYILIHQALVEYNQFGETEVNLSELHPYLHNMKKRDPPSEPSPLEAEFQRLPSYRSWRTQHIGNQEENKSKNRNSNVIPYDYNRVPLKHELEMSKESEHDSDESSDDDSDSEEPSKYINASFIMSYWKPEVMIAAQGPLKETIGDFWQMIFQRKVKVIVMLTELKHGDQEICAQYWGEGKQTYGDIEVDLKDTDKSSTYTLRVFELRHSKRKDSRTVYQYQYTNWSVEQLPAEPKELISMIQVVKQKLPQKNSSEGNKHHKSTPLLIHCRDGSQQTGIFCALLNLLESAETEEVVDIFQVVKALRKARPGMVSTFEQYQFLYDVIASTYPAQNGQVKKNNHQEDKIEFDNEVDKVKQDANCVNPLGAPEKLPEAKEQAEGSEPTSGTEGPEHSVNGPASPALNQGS
The assay is described as follows: Inhibitory activity against CD45 phosphatase at 10 uM. The method in brief:
as §1

The target in assay [5] is Serine/threonine-protein phosphatase PP1-gamma catalytic subunit (Homo sapiens, UniProt P36873). Description: Inhibitory activity against Protein phosphatase 1 at 10 uM. A digest of the protocol:
as §1

The target in assay [6] is Dual specificity protein phosphatase 3 (Homo sapiens, UniProt P51452). The assay is described as follows: Inhibitory activity against VH1-related phosphatase VHR at 10 uM. A digest of the protocol:
as §1

Assay [7] deals with T4, M-phase inducer phosphatase 2 (Homo sapiens) (UniProt P30305).
T4 sequence (whole entry): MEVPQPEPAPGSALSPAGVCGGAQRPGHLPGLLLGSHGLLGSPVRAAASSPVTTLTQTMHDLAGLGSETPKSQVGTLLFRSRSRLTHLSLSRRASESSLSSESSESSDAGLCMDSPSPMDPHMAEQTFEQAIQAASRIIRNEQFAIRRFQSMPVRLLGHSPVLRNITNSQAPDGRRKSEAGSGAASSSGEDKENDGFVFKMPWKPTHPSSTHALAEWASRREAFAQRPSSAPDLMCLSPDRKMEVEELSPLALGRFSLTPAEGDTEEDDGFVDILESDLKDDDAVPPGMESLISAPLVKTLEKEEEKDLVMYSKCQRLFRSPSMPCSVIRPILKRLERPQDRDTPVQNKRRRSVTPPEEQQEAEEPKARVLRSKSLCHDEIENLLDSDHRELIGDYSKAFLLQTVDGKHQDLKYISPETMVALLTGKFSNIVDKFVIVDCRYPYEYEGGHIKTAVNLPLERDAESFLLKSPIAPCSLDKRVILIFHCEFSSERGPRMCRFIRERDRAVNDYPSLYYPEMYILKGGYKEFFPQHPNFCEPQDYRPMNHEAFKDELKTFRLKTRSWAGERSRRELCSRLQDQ
Description: Inhibitory activity against cdc25B phosphatase at 10 uM. A digest of the protocol: as §1

Assay [8] addresses Tyrosine-protein phosphatase YopH (Yersinia enterocolitica) (UniProt P15273). The assay is described as follows: Inhibitory activity against YOP protein tyrosine phosphatase at 10 uM. A digest of the protocol: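 Yop phosphatase tested in the nine-phosphatase selectivity panel with 20 μM fluorescein diphosphate as substrate. Inhibitor tested at a single concentration of 10 μM; the value is % inhibition.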

Assay [9] concerns the target T5, M-phase inducer phosphatase 1 (Homo sapiens) (UniProt P30304).
T5 sequence (whole entry): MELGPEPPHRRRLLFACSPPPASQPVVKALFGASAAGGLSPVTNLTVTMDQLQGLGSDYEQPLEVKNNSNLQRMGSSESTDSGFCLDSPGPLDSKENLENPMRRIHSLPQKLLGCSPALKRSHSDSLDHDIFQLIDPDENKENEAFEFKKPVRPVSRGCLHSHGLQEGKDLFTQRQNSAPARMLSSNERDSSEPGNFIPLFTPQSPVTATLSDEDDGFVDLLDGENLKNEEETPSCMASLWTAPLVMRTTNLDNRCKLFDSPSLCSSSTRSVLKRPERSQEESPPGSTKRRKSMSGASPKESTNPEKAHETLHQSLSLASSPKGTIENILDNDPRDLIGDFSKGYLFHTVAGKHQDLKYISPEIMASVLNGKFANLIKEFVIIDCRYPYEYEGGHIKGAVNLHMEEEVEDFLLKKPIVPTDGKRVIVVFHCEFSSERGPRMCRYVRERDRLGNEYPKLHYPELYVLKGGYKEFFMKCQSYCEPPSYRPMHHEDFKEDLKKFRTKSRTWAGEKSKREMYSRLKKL
Description: Inhibitory activity against cdc25A phosphatase at 10 uM. A digest of the protocol: as §1

Assay [10] in a line: Inhibitory activity against protein phosphatase type 2A at 10 uM. The method in brief:
as §1

33 molecules from ChEMBL document CHEMBL1149392, “PTP-1B inhibitors: cyclopenta[d][1,2]-oxazine derivatives” (Bioorg Med Chem Lett, 2006) can be followed below.

The source made the active and inactive calls. No cut-off for these calls is given here.

Receptor-type tyrosine-protein phosphatase F, sequence (P10586 whole entry): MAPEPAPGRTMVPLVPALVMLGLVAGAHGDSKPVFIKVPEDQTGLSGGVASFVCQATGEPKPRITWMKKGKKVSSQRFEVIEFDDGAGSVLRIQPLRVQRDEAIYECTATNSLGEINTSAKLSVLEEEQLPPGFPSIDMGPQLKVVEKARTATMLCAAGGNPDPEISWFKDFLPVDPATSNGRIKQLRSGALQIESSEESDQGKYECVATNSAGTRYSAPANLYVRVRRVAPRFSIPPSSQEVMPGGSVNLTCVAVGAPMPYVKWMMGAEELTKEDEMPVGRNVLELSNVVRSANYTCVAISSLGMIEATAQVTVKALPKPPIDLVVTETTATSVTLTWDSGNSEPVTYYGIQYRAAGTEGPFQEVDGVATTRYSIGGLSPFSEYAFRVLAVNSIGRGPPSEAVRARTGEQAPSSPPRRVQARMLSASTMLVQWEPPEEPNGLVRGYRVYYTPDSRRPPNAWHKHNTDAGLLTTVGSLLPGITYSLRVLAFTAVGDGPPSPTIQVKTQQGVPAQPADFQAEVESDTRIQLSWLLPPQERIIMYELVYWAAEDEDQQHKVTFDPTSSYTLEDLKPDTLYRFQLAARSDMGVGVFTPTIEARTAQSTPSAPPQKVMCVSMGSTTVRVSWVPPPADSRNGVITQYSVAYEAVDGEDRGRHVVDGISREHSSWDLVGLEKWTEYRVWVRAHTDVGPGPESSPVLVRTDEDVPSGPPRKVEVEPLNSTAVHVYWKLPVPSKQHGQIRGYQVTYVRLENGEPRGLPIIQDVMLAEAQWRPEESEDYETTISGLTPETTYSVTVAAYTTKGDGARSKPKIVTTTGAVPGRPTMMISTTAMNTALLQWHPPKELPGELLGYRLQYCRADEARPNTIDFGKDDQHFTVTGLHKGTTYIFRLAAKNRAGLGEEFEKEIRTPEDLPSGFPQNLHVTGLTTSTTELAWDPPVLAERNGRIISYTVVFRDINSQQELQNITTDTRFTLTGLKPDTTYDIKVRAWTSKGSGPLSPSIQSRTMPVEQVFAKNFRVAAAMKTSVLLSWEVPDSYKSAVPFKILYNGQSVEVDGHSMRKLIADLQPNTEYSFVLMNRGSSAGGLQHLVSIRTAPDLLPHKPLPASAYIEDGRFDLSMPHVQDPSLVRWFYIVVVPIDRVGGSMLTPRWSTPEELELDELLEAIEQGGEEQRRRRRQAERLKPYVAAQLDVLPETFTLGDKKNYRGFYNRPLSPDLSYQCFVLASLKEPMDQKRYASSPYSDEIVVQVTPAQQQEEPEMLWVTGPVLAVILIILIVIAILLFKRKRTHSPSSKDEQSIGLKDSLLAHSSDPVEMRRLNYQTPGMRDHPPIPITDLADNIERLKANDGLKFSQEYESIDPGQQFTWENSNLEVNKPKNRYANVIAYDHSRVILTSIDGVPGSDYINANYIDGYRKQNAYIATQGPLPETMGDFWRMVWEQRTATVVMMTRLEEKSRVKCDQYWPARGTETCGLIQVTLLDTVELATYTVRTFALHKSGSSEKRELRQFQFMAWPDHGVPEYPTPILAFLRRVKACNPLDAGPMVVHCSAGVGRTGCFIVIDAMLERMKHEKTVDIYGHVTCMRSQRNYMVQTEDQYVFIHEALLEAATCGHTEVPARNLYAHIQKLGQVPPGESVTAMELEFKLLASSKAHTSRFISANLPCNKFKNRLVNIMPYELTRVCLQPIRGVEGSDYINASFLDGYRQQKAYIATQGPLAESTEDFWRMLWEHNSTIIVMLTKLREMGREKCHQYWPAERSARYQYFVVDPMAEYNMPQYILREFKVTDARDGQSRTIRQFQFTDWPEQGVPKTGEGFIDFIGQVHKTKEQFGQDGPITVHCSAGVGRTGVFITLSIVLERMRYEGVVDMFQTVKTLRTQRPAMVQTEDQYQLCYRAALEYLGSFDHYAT
Serine/threonine-protein phosphatase PP1-gamma catalytic subunit, sequence (P36873 2-323 limits assumed): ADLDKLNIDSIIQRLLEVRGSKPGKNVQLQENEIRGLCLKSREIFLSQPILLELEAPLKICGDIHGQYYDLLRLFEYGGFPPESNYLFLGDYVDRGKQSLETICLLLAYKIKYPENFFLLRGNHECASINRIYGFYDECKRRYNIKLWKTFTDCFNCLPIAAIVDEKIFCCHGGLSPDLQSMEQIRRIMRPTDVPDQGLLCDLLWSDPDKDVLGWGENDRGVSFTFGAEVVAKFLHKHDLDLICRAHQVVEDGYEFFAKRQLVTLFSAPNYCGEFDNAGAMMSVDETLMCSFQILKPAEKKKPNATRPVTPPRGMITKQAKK
Dual specificity protein phosphatase 3, sequence (P51452 whole entry, looked up): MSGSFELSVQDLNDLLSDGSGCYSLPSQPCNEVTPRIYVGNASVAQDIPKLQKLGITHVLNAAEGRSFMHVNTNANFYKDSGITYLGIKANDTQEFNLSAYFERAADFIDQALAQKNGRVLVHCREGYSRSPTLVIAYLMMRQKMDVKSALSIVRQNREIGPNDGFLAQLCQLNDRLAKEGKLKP
Tyrosine-protein phosphatase YopH (Yersinia enterocolitica), sequence (P15273 whole entry): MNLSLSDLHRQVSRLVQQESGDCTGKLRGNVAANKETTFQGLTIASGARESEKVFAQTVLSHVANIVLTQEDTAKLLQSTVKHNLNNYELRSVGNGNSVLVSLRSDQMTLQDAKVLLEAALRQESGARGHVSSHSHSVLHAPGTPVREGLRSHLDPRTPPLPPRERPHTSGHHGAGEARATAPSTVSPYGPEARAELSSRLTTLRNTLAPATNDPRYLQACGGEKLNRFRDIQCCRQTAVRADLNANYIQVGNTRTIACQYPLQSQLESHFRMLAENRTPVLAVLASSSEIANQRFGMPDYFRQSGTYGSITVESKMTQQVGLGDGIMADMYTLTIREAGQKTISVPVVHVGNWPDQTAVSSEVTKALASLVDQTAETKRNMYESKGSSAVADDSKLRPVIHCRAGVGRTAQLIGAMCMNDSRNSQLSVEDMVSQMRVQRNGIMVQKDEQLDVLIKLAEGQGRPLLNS

Consider `COc1ccc(C(=O)c2ccc3c(-c4ccc(OCC(=O)N5CCN(Cc6ccccc6)CC5)cc4)nocc2-3)cc1`, for which the IC50 (in general, the concentration at which inhibition is half-maximal) in assay [1] came to 5.48 µM. Further, the inhibition – broadly, the drop in the measured response relative to a control, in per cent – in assay [2] turned out to be 68.8%.
`O=C(c1ccc2c(-c3ccc(OC(C(=O)O)C(=O)O)cc3)nocc1-2)C1CCCC1`: the IC50 in assay [1] came out at 8.19 µM. Besides, the inhibition in assay [2] worked out at 76.7%.
Consider `CCOC(=O)/C=C/c1ccc2c(-c3ccc(OCC(=O)O)cc3)nocc1-2`, for which, in assay [2], the inhibition entry was “inactive”.
As to `O=C(O)COc1ccc(-c2nocc3c(C(=O)c4ccco4)ccc2-3)cc1`, the inhibition entry in [2] was “inactive”.
The same measure, in the same setting: then `Cc1onc(-c2ccc(OCC(=O)O)cc2)c2cccc1-2`, with “inactive”.
The same measure, in the same setting: then `COc1ccccc1C(=O)c1ccc2c(-c3ccc(OCC(=O)O)cc3)nocc1-2`, with 3.8%.
On to `COc1ccc(CC(=O)c2ccc3c(-c4ccc(OCC(=O)O)cc4)nocc2-3)cc1`, for which the IC50 in [1] turned out to be 5.63 µM. Moreover, in assay [2], the inhibition turned out to be 85.5%.
On to `COCCNCc1ccc(C(=O)c2ccc3c(-c4ccc(OCC(=O)O)cc4)nocc2-3)cc1`, for which, in [2], the inhibition amounted to 10.2%.
For the molecule `CCOC(=O)COc1ccc(-c2nocc3cccc2-3)cc1`, in [2], the inhibition amounted to 2.1%.
As for `CCCCCCCCCCCCCCC(=O)c1ccc2c(-c3ccc(OCC(=O)O)cc3)nocc1-2`, the IC50 in assay [1] turned out to be 0.27 µM. In [2], the inhibition was determined as 101%.
In the case of `O=C(O)COc1ccc(-c2nocc3c(C(=O)c4ccc(Cl)cc4Cl)ccc2-3)cc1`, in assay [2], the inhibition is 38%.
`O=C(O)COc1ccc(-c2nocc3c(C(=O)c4cccc(C(F)(F)F)c4)ccc2-3)cc1`: the IC50 in [1] is 7.55 µM. In addition, the inhibition in assay [2] is 68.9%.
Consider `COc1cccc(C(=O)c2ccc3c(-c4ccc(OCC(=O)O)cc4)nocc2-3)c1`, for which the IC50 in assay [1] is 1.96 µM. Also, the inhibition in assay [2] was 87.4%.
For `COc1ccc(C(=O)c2ccc3c(-c4ccc(OCC(=O)NCCO)cc4)nocc2-3)cc1`, in assay [2], the inhibition entry was “inactive”.
The same measure, in the same setting: then `COc1ccc(C(=O)c2ccc3c(-c4ccc(OC)cc4)nocc2-3)cc1`, with 32%.
On the same count and under the same terms, in the case of `O=C(O)COc1ccc(-c2noc(-c3ccccc3)c3cccc2-3)cc1` it was 1.1%.
With `O=C(O)COc1ccc(-c2nocc3c(C(=O)c4ccc(Cl)cc4)ccc2-3)cc1`, in assay [2], the inhibition amounted to 14.3%.
The same measure, in the same setting: then `N#Cc1cccc(C(=O)c2ccc3c(-c4ccc(OCC(=O)O)cc4)nocc2-3)c1`, with “inactive”; and `COc1ccc(C(=O)c2ccc3c(-c4ccc(OC(C(=O)O)C(=O)O)cc4)nocc2-3)cc1`, with 3.3%; and `COc1ccc(-c2nocc3cccc2-3)cc1`, with 3%.
Same read-out and setting: in the case of `COc1ccc(C(=O)c2ccc3c(-c4ccc(OCC(=O)O)cc4)noc(C)c2-3)cc1` it was “inactive”; in that of `O=C(O)COc1ccc(-c2nocc3c(C(=O)CCC4CCCC4)ccc2-3)cc1`, 42.4%; in that of `O=C(O)COc1ccc(-c2nocc3c(C(=O)C4CCCC4)ccc2-3)cc1`, 15.7%.
On to `COc1ccc(C(=O)c2ccc3c(-c4ccc(O[C@@H](Cc5ccccc5)C(=O)O)cc4)nocc2-3)cc1`, for which the inhibition in assay [3] is 17.3%; in [4], 95.7%; in assay [5], 63.5%; in [6] it was -6.83%; in assay [7] it was 89.7%; in assay [8], 96.8%. The values for the inhibition in assay [9] and in assay [2] were 10.3% and 80.1%, respectively. Further, in assay [1], the IC50 stood at 7.82 µM.
Turning to `CC(=O)c1ccc2c(-c3ccc(OCC(=O)O)cc3)nocc1-2`, the inhibition result in [2] is “inactive”.
On to `COc1ccc(C(=O)c2ccc3c(-c4ccc(OCC(=O)NCN5CCOCC5)cc4)nocc2-3)cc1`, for which the inhibition result in assay [2] was “inactive”.
Consider `COc1ccc(C(=O)c2ccc3c(-c4cc(Br)c(OCC(=O)O)c(Br)c4)nocc2-3)cc1`, for which the inhibition was 57.7% in [3]; 41.8% in assay [10]; 100% in [4]; 106% in [5]; 53.4% in [6]; 100% in assay [7]. The inhibition in assay [8] turned out to be 101%; in assay [9], 40.5%; in assay [2], 101%. In addition, the IC50 in [1] was 1.64 µM.
For the molecule `COc1ccc(O)c(CC(=O)c2ccc3c(-c4ccc(OCC(=O)O)cc4)nocc2-3)c1`, the inhibition in [2] was determined as 48.7%.
`O=C(c1ccc2c(-c3ccc(OC(CCO)C(=O)O)cc3)nocc1-2)C1CCCC1` (configuration not stated): in [2], the inhibition result was “inactive”.
Consider `COc1ccc(-c2nocc3c(C(=O)c4ccc(Cl)cc4Cl)ccc2-3)cc1`, for which, in [1], the IC50 worked out at 3.4 µM. Also, the inhibition in assay [2] worked out at 101%.
With `Oc1ccc(-c2nocc3cccc2-3)cc1`, in assay [2], the inhibition is 18.5%.
`O=C(O)COc1ccc(-c2nocc3cccc2-3)cc1`: in assay [2], the inhibition was 27.4%.
Still for that read-out and setting: then `O=C(O)COc1ccc(-c2nocc3c(C(=O)c4ccccc4F)ccc2-3)cc1`, with 11.9%.
